Reference: ChEMBL document CHEMBL1147036, “An NQO1- and PARP-1-mediated cell death pathway induced in non-small-cell lung cancer cells by beta-lapachone” (2007)
Activity calls are given as the source filed them.

Key:
NCI-H596 [1] = test: Reversal of induction of NAD+ depletion in NQO1 expressing human H596 cells at 10 uM in presence of 40 uM dicoumarol by luciferase based bioluminescence assay; type: functional, cell-based
Outline: (§1)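 10 μM drug ± 40 μM DIC; intracellular NAD+ measured at set times and expressed as % treated/control. Means ± SE of at least three independent experiments, each in duplicate.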

A549 [2] = test: Reversal of induction of NAD+ depletion in NQO1 expressing human A549 cells at 10 uM in presence of 40 uM dicoumarol by luciferase based bioluminescence assay; type: functional, cell-based; outline: as §1
A549 [3] = test: Reversal of PARP1 hyperactivation in NQO1 expressing human A549 cells assessed as PAR formation in presence of 3-aminobenzamide; type: functional, cell-based
Outline: (§2)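 Cells pretreated 2 h with or without 25 mM 3-aminobenzamide, then exposed to drug with or without 3-AB for 20 min; PAR formation read by Western blot.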

NCI-H596 [4] = test: Reversal of PARP1 hyperactivation in NQO1 expressing human H596 cells assessed as PAR formation in presence of 3-aminobenzamide; type: functional, cell-based; outline: as §2
A549 [5] = test: Reversal of induction of cell death in human A549 cells in presence of 3-aminobenzamide at 10 uM after 48 hrs by TUNEL assay; type: functional, cell-based
A549 [6] = test: Reversal of induction of DNA damage in human A549 cells in presence of 3-aminobenzamide at 10 uM after 2 hrs; type: functional, cell-based
A549 [7] = test: Reversal of cell death in human A549 cells at 10 uM in presence of 3-aminobenzamide after 2 hrs; type: functional, cell-based
A549 [8] = test: Reversal of PARP1 hyperactivation in NQO1 expressing human A549 cells assessed as PAR formation at 6 uM in presence of 1,2-bis(2-aminophenoxy)ethane-N,N,N',N'-tetraacetic acid acetoxymethyl ester; type: functional, cell-based
Outline: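 A549 cells pretreated with 5 μM BAPTA-AM or mock, then exposed to 6 μM drug for 10 min; lysates probed for PAR by Western blot.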

A549 [9] = test: Reversal of induction of NAD+ depletion in NQO1 expressing human A549 cells at 6 uM in presence of 1,2-bis(2-aminophenoxy)ethane-N,N,N',N'-tetraacetic acid acetoxymethyl ester; type: functional, cell-based
Outline: (§3)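 A549 cells pretreated with 5 μM BAPTA-AM or mock, then given 6 μM drug for 1 h; percent NAD+ loss measured as surrogate of PARP-1 hyperactivation, expressed as % of control.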

A549 [10] = test: Reversal of cell death in NQO1 expressing human A549 cells at 6 uM in presence of 1,2-bis(2-aminophenoxy)ethane-N,N,N',N'-tetraacetic acid acetoxymethyl ester; type: functional, cell-based
A549 [11] = test: Induction of NAD+ depletion in NQO1 expressing human A549 cells at 6 uM after 1 hr by luciferase based bioluminescence assay; type: functional; outline: as §3
NCI-H596 [12] = test: Induction of DNA damage in NQO1 expressing human H596 cells at 10 uM in presence of dicoumarol after 2 hrs by alkaline comet tail assay; type: functional, cell-based
Outline: (§4)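 Cells exposed 10 μM drug for 2 h, ± 50 μM DIC; 2 mM H2O2 for 2 h as positive control. Alkaline comet assay, SYBR Green staining, fluorescence microscopy; tail lengths quantified in arbitrary units. Means ± SE from three experiments.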

A549 [13] = test: Induction of DNA damage in NQO1 expressing human A549 cells at 10 uM in presence of dicoumarol after 2 hrs by alkaline comet tail assay; type: functional, cell-based; outline: as §4
NCI-H596 [14] = test: Reversal of induction of PARP1 hyperactivation in NQO1 expressing human H596 cells assessed as PAR accumulation at 10 uM for 10 mins by Western blot; type: functional, cell-based
A549 [15] = test: Reversal of induction of nucleotide depletion in NQO1 expressing human A549 cells in presence of 3-aminobenzamide by luciferase based bioluminescence assay; type: functional, cell-based
Outline: (§5)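 Cells pretreated 2 h ± 25 mM 3-AB, then drug ± 3-AB; harvested at set times. NAD+ as % treated/control; ATP by luciferase bioluminescence of whole-cell extracts. Means ± SE of three experiments.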

NCI-H596 [16] = test: Reversal of induction of nucleotide depletion in NQO1 expressing human H596 cells in presence of 3-aminobenzamide by luciferase based bioluminescence assay; type: functional, cell-based; outline: as §5
NCI-H596 [17] = test: Cytotoxicity against NQO1 expressing human H596 cells assessed as long term survival at =>5 uM for 2 hrs; type: functional, cell-based
Outline: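 Isogenic H596 lines (retroviral NQO1 or empty vector, pooled, puromycin 1.0 μg/ml selected) in DMEM/10% FBS, 37°C, 5% CO2. Drug given 2 h, then removed; relative survival from DNA content after 7 days' growth. Confirmed by colony formation; means ± SE of three experiments in triplicate.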

A549 [18] = test: Cytotoxicity against NQO1 expressing human A549 cells after 2 hrs; type: functional; conditions: A549, 2 h, read-out: LD50 (the source's name)
Outline: (§6)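 Long-term relative survival assay: cells exposed to drug for 2 h (A549 with or without 50 μM dicoumarol), drug removed, then grown 7 days post-treatment in DMEM with 10% FBS at 37°C, 5% CO2. Survival read from DNA content and confirmed by colony-forming ability. LD50 from dose-response; means ± SE, at least three experiments in triplicate. H596 line stably expressing NQO1 via retroviral vector, puromycin-selected.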

[19] = Cytotoxicity against NQO1 expressing human H596 cells after 2 hrs; type: functional; conditions: NCI-H596, 2 h, read-out: LD50 (the source's name); outline: as §6
NCI-H596 [20] = test: Induction of oxidative stress in NQO1 expressing human H596 cells assessed as reactive oxygen species generation at 10 uM after 1 hr by flow cytometry; type: functional, cell-based
Outline: (§7)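 Cells given 10 μM drug ± 50 μM DIC; ROS monitored over a time course by conversion of chloromethyl-dichlorodihydrofluorescein diacetate to fluorescent product, read by flow cytometry. 2 mM H2O2 or 10 μM antimycin A for 20 min as positive controls. Means ± SE, three experiments in duplicate.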

A549 [21] = test: Induction of oxidative stress in NQO1 expressing human A549 cells assessed as reactive oxygen species generation at 10 uM after 1 hr by flow cytometry; type: functional, cell-based; outline: as §7
NCI-H596 [22] = test: Induction of DNA damage in NQO1 expressing human H596 cells at 10 uM after 2 hrs by alkaline comet tail assay; type: functional, cell-based; outline: as §4
A549 [23] = test: Induction of DNA damage in NQO1 expressing human A549 cells at 10 uM after 2 hrs by alkaline comet tail assay; type: functional, cell-based; outline: as §4
NCI-H596 [24] = test: Induction of DNA damage in NQO1 deficient human H596 cells at 10 uM after 2 hrs by alkaline comet tail assay; type: functional, cell-based; outline: as §4
NCI-H596 [25] = test: Induction of PARP1 hyperactivation in NQO1 expressing human H596 cells assessed as PAR accumulation at 10 uM for 10 mins by Western blot; type: functional, cell-based
A549 [26] = test: Induction of PARP1 hyperactivation in NQO1 expressing human A549 cells assessed as PAR accumulation at 10 uM for 10 mins by Western blot; type: functional, cell-based
NCI-H596 [27] = test: Induction of PARP1 hyperactivation in NQO1 deficient human H596 cells assessed as PAR accumulation at 10 uM for 10 mins by Western blot; type: functional, cell-based
NCI-H596 [28] = test: Induction of ATP depletion in NQO1 expressing human H596 cells at 10 uM by luciferase based bioluminescence assay; type: functional, cell-based
Outline: (§8)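 Cells exposed to 10 μM drug, harvested at set times; ATP measured in whole-cell extracts by luciferase bioluminescence. DIC coadded with drug in NQO1 inhibition arms. Means ± SE, three or more experiments in triplicate.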

A549 [29] = test: Induction of ATP depletion in NQO1 expressing human A549 cells at 10 uM by luciferase based bioluminescence assay; type: functional, cell-based; outline: as §8
NCI-H596 [30] = test: Induction of NAD+ depletion in NQO1 expressing human H596 cells at 10 uM by luciferase based bioluminescence assay; type: functional, cell-based; outline: as §1
A549 [31] = test: Induction of NAD+ depletion in NQO1 expressing human A549 cells at 10 uM by luciferase based bioluminescence assay; type: functional, cell-based; outline: as §1
NCI-H596 [32] = test: Reversal of PAR-polymer formation in NQO1 expressing human H596 cells at 10 uM in presence of 50 uM dicoumarol; type: functional, cell-based
A549 [33] = test: Reversal of PAR-polymer formation in NQO1 expressing human A549 cells at 10 uM in presence of 50 uM dicoumarol; type: functional, cell-based
NCI-H596 [34] = test: Reversal of induction of ATP depletion in NQO1 expressing human H596 cells at 10 uM in presence of 40 uM dicoumarol by luciferase based bioluminescence assay; type: functional, cell-based; outline: as §8
A549 [35] = test: Reversal of induction of ATP depletion in NQO1 expressing human A549 cells at 10 uM in presence of 40 uM dicoumarol by luciferase based bioluminescence assay; type: functional, cell-based; conditions: in the assay text read “50 uM dicoumarol” for “40 uM dicoumarol”; outline: as §8

CC1(C)CCC2=C(O1)c1ccccc1C(=O)C2=O [LAPACHONE]
4 µM: CC50 [19]
inactive: Activity (NCI-H596 [12]) | Activity (A549 [13]) | Activity (NCI-H596 [24]) | Activity (NCI-H596 [27])
43%: Activity (A549 [11])
2.5 µM: CC50 (A549 [18])
active: Activity (NCI-H596 [1]) | Activity (A549 [2]) | Activity (A549 [3]) | Activity (NCI-H596 [4]) | Activity (A549 [5]) | Activity (A549 [6]) | Activity (A549 [7]) | Activity (A549 [8]) | Activity (A549 [9]) | Activity (A549 [10]) | Activity (NCI-H596 [14]) | Activity (A549 [15]) | Activity (NCI-H596 [16]) | Activity (NCI-H596 [17]) | Activity (NCI-H596 [20]) | Activity (A549 [21]) | Activity (NCI-H596 [22]) | Activity (A549 [23]) | Activity (NCI-H596 [25]) | Activity (A549 [26]) | Activity (NCI-H596 [28]) | Activity (A549 [29]) | Activity (NCI-H596 [30]) | Activity (A549 [31]) | Activity (NCI-H596 [32]) | Activity (A549 [33]) | Activity (NCI-H596 [34]) | Activity (A549 [35])
